# SUMO1-SIM PPI: modulators of human SUMO1-mediated protein-protein interactions; P63165; SUMO1 binding to a labelled peptide, TR-FRET, 1 h; inhibition, % at 20 µM; 360,000 tested, 0.33% active; in the data active means inhibition above about 37%
# Target sequence (P63165 whole entry, looked up): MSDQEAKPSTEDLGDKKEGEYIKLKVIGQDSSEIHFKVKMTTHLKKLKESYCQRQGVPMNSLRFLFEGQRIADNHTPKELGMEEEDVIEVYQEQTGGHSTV
# STEP block: blocks human striatal-enriched tyrosine phosphatase; P54829; recombinant STEP, OMFP fluorogenic substrate, fluorescence; inhibition, % at 20 µM; 360,000 tested, 0.25% active; AID 588621;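 active means inhibition at 20 µM, scaled per plate between control wells, above about 37%, limit read from the data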;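 further: 0% = DMSO with enzyme and substrate and 100% = substrate only without enzyme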
#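 Assay system: isolated STEP enzyme. Buffer or medium: pH 6.0 Bis-Tris with DTT and Tween 20. Also added: fluorogenic phosphatase substrate OMFP at 25 µM final. Dosing: 20 µM, 1% DMSO. Timing: 20 min reaction, room temperature, in the dark. Measured by: fluorescence intensity, excitation 480 nm, emission 540 nm. Evaluation: normalized % inhibition.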
# DNMT1 inh: DNMT1 (human) enzyme inhibition. DNMT1 molecular beacon, Hinp1I cleavage, fluorescence. inhibition (reported as % activation of signal), % at 10 µM. 360,000 tested, 0.83% active. AID 588458; in the data active means inhibition above about 50%
# LMPTP inh: LMPTP (human) inhibition; inhibition, % at 20 µM; 360,000 tested, 0.22% active; P24666; recombinant LMPTP-A, OMFP fluorogenic substrate, fluorescence intensity;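 active means compounds that cut the enzyme signal by at least half of the control window in the single-dose screen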;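 further: plate controls were DMSO wells with enzyme plus substrate for no effect and substrate without enzyme for full effect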
# Target sequence (P24666 whole entry, looked up): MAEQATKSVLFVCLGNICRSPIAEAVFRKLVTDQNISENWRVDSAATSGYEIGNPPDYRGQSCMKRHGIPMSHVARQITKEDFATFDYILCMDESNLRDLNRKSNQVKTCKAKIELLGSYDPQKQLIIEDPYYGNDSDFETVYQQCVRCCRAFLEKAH
#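 Assay system: LMPTP-A phosphatase enzyme | Input: 0.625 nM enzyme | Also added: Fluorogenic phosphatase substrate OMFP at 400 µM final | Compound dosing: One test concentration per compound, 20 µM, with 3% DMSO overall | Schedule: 50 min enzyme reaction at room temperature, protected from light | Signal: Fluorescence intensity | Benchmarks: no-enzyme and uninhibited controls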
# Scp-1 inhibitor: blocks human Scp-1 phosphatase activity. Q9GZU7. Recombinant Scp1, phosphopeptide, malachite green phosphate absorbance. inhibition, % at 20 µM. 340,000 tested, 0.88% active;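 active means inhibition above about 50% at 20 µM, limit read from the data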;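 further: plate controls were DMSO wells with enzyme for no effect and wells lacking enzyme for full effect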
# Target sequence (Q9GZU7 76-261 limits assumed): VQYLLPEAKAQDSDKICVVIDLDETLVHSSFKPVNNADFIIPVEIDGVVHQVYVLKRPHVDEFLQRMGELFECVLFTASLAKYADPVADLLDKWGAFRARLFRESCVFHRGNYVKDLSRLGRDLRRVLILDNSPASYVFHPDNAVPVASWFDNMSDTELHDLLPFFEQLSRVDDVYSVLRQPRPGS
#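 Test system: SCP-1 catalytic domain; Buffer or medium: Acidic Tris acetate buffer with magnesium and detergent; Also added: Phosphorylated 17-residue peptide substrate; Compound: single 20 µM dose, 1% DMSO; Schedule: enzyme reaction 45 min at room temperature, colour 5 min, stabilisation 30 min; Signal: Phosphate-binding colour reagent, absorbance read at 630 nm.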
# GRK2 inh: inhibitors of human GRK2 displacing RNA aptamer; P25098; bead flow cytometry, FAM-aptamer displacement from GRK2; inhibition of aptamer binding, % at 10 µM; 330,000 tested, 0.59% active;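 active means inhibition of aptamer binding above 40%, roughly 3 SD of noise, on plates passing a quality check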;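 further: median bead fluorescence of bound FAM aptamer so fluorescent compounds give negative values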
# Scp-1 conf: confirmation of human Scp-1 phosphatase inhibitors | AID 540281 | recombinant SCP-1 catalytic domain, phosphate release, malachite green absorbance | 2,500 tested, 61% active | shares compounds with Scp-1 inhibitor | inhibition, % at 20 µM;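 further: plate controls were DMSO with enzyme for no effect and buffer wells lacking enzyme for full effect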
# MG interference: counter-screen for Scp-1 inhibitors: colorimetric interference. shares compounds with Scp-1 inhibitor. Colorimetric interference counterscreen, malachite green absorbance 630 nm. apparent inhibition (interference), % at 20 µM. 2,500 tested, under 10 active. AID 540313;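 further: compounds added after enzyme reaction finished so only phosphate colour detection is probed; plate controls were DMSO wells with completed Scp-1 reaction for no effect and substrate wells lacking enzyme for full effect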
# Scp1 DSF: Scp-1 (human) binding by thermal shift; shares compounds with Scp-1 inhibitor; Recombinant SCP1, Sypro Orange thermal shift Tm; thermal shift relative to vanadate control, % at 40 µM; 1,500 tested, 25% active; AID 540329;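 active means substances whose mean melting-temperature shift, as a percentage of the reference inhibitor's shift, reaches about 5.3%, limit read from the data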;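 further: 0% = Tm of DMSO wells and 100% = Tm with sodium orthovanadate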
# The depositor's hits bear a star; . = not tested or not shown. Most compounds without a hit are left out; they make up all but 2.1% or so of the library.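 How the source made its calls, unless noted: active means inhibition of at least 30% at 20 µM; inactive means the rest.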
SMILES,SUMO1-SIM PPI,STEP block,DNMT1 inh,LMPTP inh,Scp-1 inhibitor,GRK2 inh,Scp-1 conf,MG interference,Scp1 DSF
O=Nc1ccc(NOC(=O)c2ccccc2Br)cc1,-11.4,-1.5,12.8,2.7,-3.1,5.0,.,.,.
O=C(c1ncn[nH]1)N1CCN(c2nc(-c3ccccc3)cs2)CC1,14.7,-0.4,20.6,4.4,56.3*,1.0,39.4*,-1.3,1.9
CS(=O)(=O)c1ccc2nc(NC(=O)c3cc4ccccc4o3)sc2c1,-3.0,-0.6,2.3,-1.6,-6.7,0.0,.,.,.
O=C(CN1C(=O)CCSc2ccc(S(=O)(=O)N3CCOCC3)cc21)Nc1ccccc1Cl,2.2,6.4,6.9,3.7,60.5*,13.0,46.1*,-7.6,-2.0
COc1ccc(-c2ccc(/C=N/NC(=O)c3cccnc3)o2)c([N+](=O)[O-])c1,-14.2,32.4,-0.9,52.7*,96.2*,.,81.9*,-11.8,4.0
C/C(Cn1nc([N+](=O)[O-])cc1C)=N\NC(=O)c1ccc(C(C)(C)C)cc1,-7.6,9.8,-4.5,-1.7,81.3*,0.0,-20.6,-18.6,.
Cc1cccc(C(=O)Oc2ccc(/C=N/NC(=O)c3cc(O)cc(O)c3)cc2)c1,31.0,63.3*,69.0*,12.0,52.6*,30.0,60.4*,-8.7,3.3
Cc1ccc(OCCSc2nc3ccccc3n2CC(=O)O)cc1,3.7,3.8,3.2,-0.9,-7.3,4.0,.,.,.
CC1C(=O)Nc2ccc(S(=O)(=O)NCc3ccc(Cl)cc3)cc2NC1=O (stereo not given),-1.6,2.0,3.6,-1.5,12.3,0.0,12.1,2.0,.
S=c1[nH]nc(-c2cccnc2)n1/N=C/C=C/c1ccccc1,-11.0,2.0,2.3,-1.7,8.7,0.0,.,.,.
C[C@H](CO)N1C[C@H](C)[C@@H](CN(C)S(=O)(=O)c2ccc(F)cc2)Oc2ccc(NC(=O)c3ccncc3)cc2C1=O,-5.2,-2.4,0.3,-2.5,59.4*,1.0,6.6,-11.5,.
Cc1ccc(Cl)cc1NC(=O)Nc1c(C)n(C)n(-c2ccccc2)c1=O,7.0,-4.4,-0.3,0.0,76.5*,0.0,-18.1,-14.2,.
CCc1nc2ccc(C(=O)Nc3ccc(C(N)=O)cc3)cn2c1N(CCC(C)C)CCN(C)C,-4.7,0.3,5.9,0.2,.,.,.,.,.
CC(=O)Nc1cc(-c2cccnc2)cn2c(-c3ccc(F)cc3)cnc12,-20.5,-2.0,4.9,-1.5,.,.,.,.,.
CC1=NNC(=O)C1CCC(=O)N/N=C(\C)c1ccccc1 (stereo not given),-15.2,4.9,-0.2,0.1,5.2,0.0,-3.2,-6.5,.
C[C@H](CO)N1C[C@H](C)[C@@H](CN(C)Cc2cccnc2)Oc2ncc(-c3cccc(C#N)c3)cc2C1=O,0.2,-3.6,5.1,-0.8,.,.,.,.,.
CC12CC(O)C3C(CCC4=CC(=O)CCC43C)C1CCC2=CCO (stereo not given),-4.5,-3.0,-4.8,-1.8,-9.6,.,.,.,.
CCOC(=O)C1(C)CCCN1C(=O)c1sccc1C (stereo not given),1.0,-3.1,3.0,-0.1,.,.,.,.,.
Cc1cccc(NC(=O)CNCC(=O)Nc2cccc(C)c2C)c1C,0.0,0.6,-0.9,0.1,-19.0,5.0,.,.,.
COc1cc(/C=C2\C(=N)N3N=C(S(C)(=O)=O)SC3=NC2=O)ccc1OCCOc1ccccc1C,13.4,4.3,-8.1,5.6,51.0*,2.0,57.4*,-1.9,12.4*
C[C@H](CO)N1C[C@H](C)[C@@H](CN(C)Cc2ccc(-c3ccccc3)cc2)Oc2c(NS(=O)(=O)c3cn(C)cn3)cccc2C1=O,4.7,-1.3,-5.0,-0.7,69.0*,0.0,-6.8,-14.5,.
O=C(Nc1ccc(-c2ccccc2)cc1)c1ccco1,0.7,0.9,7.0,0.2,59.2*,0.0,-15.7,-18.1,.

# Compound activity: PubChem, several laboratories
